Experimental data published in ChEMBL document CHEMBL2412970, “Synthesis and anticancer activity of 2,4-disubstituted furo[3,2-b]indole derivatives” (Eur J Med Chem, 2013).
The source made the active and inactive calls. The calls are words filed in the database; no cut-off is given here.

Legend:
[1] = system: A498; assay: Induction of apoptosis in human A498 cells assessed as caspase-9 activation at 0.5 uM after 24 hrs by Western blotting analysis; format: functional, cell-based
Method in brief: (§1)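 A498 cells exposed for 6, 12, 24, 36 or 48 h, then washed in PBS and lysed. Lysates were held on ice for 30 min and spun at 12 000g for 20 min. Supernatant protein was measured by Bradford assay, run on 10% SDS-PAGE and transferred to nitrocellulose. Blots were probed for AIF, Endo G, Apaf-1, cytochrome c, caspase 9 and caspase 3, with β-actin as loading control; n = 3 independent experiments.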

[2] = system: NCI-H226; assay: Cytotoxicity against human NCI-H226 cells after 48 hrs by sulforhodamine B assay; format: functional; conditions: NCI-H226, 48 h
[3] = system: MDA-MB-468; assay: Cytotoxicity against human MDA-MB-468 cells after 48 hrs by sulforhodamine B assay; format: functional; conditions: MDA-MB-468, 48 h
[4] = system: A498; assay: Cell cycle arrest in human A498 cells assessed as accumulation at sub-G1 phase at 0.5 uM after 24 hrs by propidium iodide staining-based flow cytometry (reference value: 0.10 +/- 0.07%); format: functional
[5] = system: A498; assay: Cytotoxicity against human A498 cells assessed as reduction in cell viability at 0.1 uM after 48 hrs by MTT assay relative to control; format: functional
[6] = system: A498; assay: Cell cycle arrest in human A498 cells assessed as accumulation at G0/G1 phase at 0.5 uM after 36 hrs by propidium iodide staining-based flow cytometry (reference value: 78.70 +/- 0.02%); format: functional
[7] = system: A498; assay: Cell cycle arrest in human A498 cells assessed as accumulation at S phase at 0.5 uM after 24 hrs by propidium iodide staining-based flow cytometry (reference value: 15.92 +/- 0.03%); format: functional
[8] = system: OVCAR-8; assay: Cytotoxicity against human OVCAR8 cells after 48 hrs by sulforhodamine B assay; format: functional; conditions: OVCAR-8, 48 h
[9] = Cytotoxicity against human EKVX cells after 48 hrs by sulforhodamine B assay; format: functional
[10] = system: A498; assay: Induction of apoptosis in human A498 cells assessed as reduction in mitochondrial membrane potential at 0.5 uM after 12 to 48 hrs by JC-1 staining-based flow cytometry; format: functional, cell-based
Method in brief: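 A498 cells at 1 × 10⁶ cells/mL, untreated or treated for 12–48 h, were stained with JC-1 working solution for 10–15 min and analysed by flow cytometry. High-potential cells show intense red JC-1 aggregate fluorescence; loss of potential is scored as the population with reduced red fluorescence.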

[11] = system: MOLT-4; assay: Cytotoxicity against human MOLT4 cells after 48 hrs by sulforhodamine B assay; format: functional; conditions: MOLT-4, 48 h
[12] = system: A498; assay: Cell cycle arrest in human A498 cells assessed as accumulation at G2/M phase at 0.5 uM after 36 hrs by propidium iodide staining-based flow cytometry (reference value: 5.39 +/- 0.01%); format: functional
[13] = system: A498; assay: Induction of apoptosis in human A498 cells assessed as increase in cytochrome C level at 0.5 uM after 6 to 48 hrs by Western blotting analysis; format: functional, cell-based; method in brief: as §1
[14] = Cytotoxicity against human Hep3B cells after 48 hrs by MTT assay; format: functional, cell-based, Hep 3B2
[15] = system: A498; assay: Cytotoxicity against human A498 cells assessed as cell rounding at 0.5 uM after 24 hrs by phase contrast microscopy; format: functional, cell-based
Method in brief: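 A498 cells were plated at 5 × 10⁵ per well and exposed to 0.5 µM for 24 h. Cell rounding and shrinkage were scored by microscopy against untreated control cells.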

[16] = system: A498; assay: Antitumor activity against human A498 cells xenografted in ip dosed BALB/cAnN.Cg-Foxn1nu/CrlNarl nude mouse assessed as suppression of tumor growth administered qd for 5 times a week for 28 days measured every 7 days; format: functional, organism-based
Method in brief: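 Male nude mice (18–20 g, 4–6 weeks) were inoculated subcutaneously with A498 cells, 2 × 10⁶ per mouse in 0.1 mL PBS. Once tumors reached 100 mm³, mice were randomized and given ip doses of 30 or 60 mg/kg, 5 times per week for 4 weeks. Body weight and tumor size were recorded every 7 days over 28 days. Volume = 1/2 ([…]).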

[17] = system: A498; assay: Induction of apoptosis in human A498 cells assessed as caspase-3 activation at 0.5 uM after 24 hrs by Western blotting analysis; format: functional, cell-based; method in brief: as §1
[18] = system: A498; assay: Induction of apoptosis in human A498 cells assessed as early apoptotic cells at 0.5 uM after 24 hrs by AnnexinV/FITC-propidium iodide staining-based flow cytometry (reference value: 3.9%); format: functional
[19] = system: OVCAR-3; assay: Cytotoxicity against human OVCAR3 cells after 48 hrs by sulforhodamine B assay; format: functional; conditions: OVCAR-3, 48 h
[20] = system: OVCAR-4; assay: Cytotoxicity against human OVCAR4 cells after 48 hrs by sulforhodamine B assay; format: functional; conditions: OVCAR-4, 48 h
[21] = system: A498; assay: Induction of apoptosis in human A498 cells assessed as increase in AIF level at 0.5 uM after 6 to 48 hrs by Western blotting analysis; format: functional, cell-based; method in brief: as §1
[22] = system: MCF7; assay: Cytotoxicity against human MCF7 cells after 48 hrs by sulforhodamine B assay; format: functional; conditions: MCF7, 48 h
[23] = system: A498; assay: Induction of apoptosis in human A498 cells assessed as late apoptotic cells at 0.5 uM after 36 hrs by AnnexinV/FITC-propidium iodide staining-based flow cytometry (reference value: 9.6%); format: functional
Method in brief: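 Flow cytometry with annexin V-FITC/PI double labeling of A498 cells treated for 12, 24, 36 or 48 h; untreated cells served as the 0 h control. Stained in binding buffer for 15 min at room temperature in the dark, with more binding buffer added just before analysis. Annexin V+/PI− (Q4) counted as early apoptotic and annexin V+/PI+ (Q2) as late apoptotic.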

[24] = system: A498; assay: Induction of apoptosis in human A498 cells assessed as increase in Endo G level at 0.5 uM after 6 to 48 hrs by Western blotting analysis; format: functional, cell-based; method in brief: as §1
[25] = system: HCT-15; assay: Cytotoxicity against human HCT15 cells after 48 hrs by sulforhodamine B assay; format: functional; conditions: HCT-15, 48 h
[26] = system: A498; assay: Cytotoxicity against human A498 cells assessed as reduction in cell viability at 1 uM after 48 hrs by MTT assay relative to control; format: functional
[27] = system: A549; assay: Cytotoxicity against human A549/ATCC cells after 48 hrs by sulforhodamine B assay; format: functional; conditions: A549, 48 h
[28] = system: UACC-62; assay: Cytotoxicity against human UACC62 cells after 48 hrs by sulforhodamine B assay; format: functional; conditions: UACC-62, 48 h
[29] = system: A498; assay: Cell cycle arrest in human A498 cells assessed as accumulation at sub-G1 phase at 0.5 uM after 36 hrs by propidium iodide staining-based flow cytometry (reference value: 0.10 +/- 0.07%); format: functional
[30] = read-out: pLC50 (the source's name) (converted)

SMILES: OCc1ccc(Cn2c3ccccc3c3oc(CO)cc32)o1
- Activity [1]: Active
- GI50 [2]: 0.224 µM
- TGI ([2]; read-out: pTGI (converted)): 0.55 µM
- GI50 [3]: 0.17 µM
- TGI ([3]; read-out: pTGI (converted)): 0.562 µM
- Activity [4]: 0.91%
- Activity [5]: 82.8%
- Activity [6]: 69.69%
- Activity [7]: 15.98%
- GI50 [8]: > 100 µM
- CC50 [8, 30]: > 100 µM
- TGI ([8]; read-out: pTGI): > 100 µM
- GI50 [9]: 24 µM
- CC50 [9, 30]: > 100 µM
- TGI ([9]; read-out: pTGI): > 100 µM
- Activity [10]: Active
- GI50 [11]: 77.6 µM
- CC50 [11, 30]: > 100 µM
- TGI ([11]; read-out: pTGI): > 100 µM
- Activity [12]: 15.98%
- Activity [13]: Active
- IC50 [14]: > 50 µM
- Activity [15]: Active
- Activity [16]: Dose-dependent effect
- Activity [17]: Active
- Activity [18]: 12.7%
- GI50 [19]: 8.91 µM
- CC50 [19, 30]: > 100 µM
- TGI ([19]; read-out: pTGI): > 100 µM
- GI50 [20]: 4.27 µM
- CC50 [20, 30]: > 100 µM
- TGI ([20]; read-out: pTGI): > 100 µM
- Activity [21]: Active
- GI50 [22]: 9.33 µM
- CC50 [22, 30]: > 100 µM
- TGI ([22]; read-out: pTGI): > 100 µM
- Activity [23]: 20.3%
- Activity [24]: Active
- GI50 [25]: 87.1 µM
- CC50 [25, 30]: > 100 µM
- TGI ([25]; read-out: pTGI): > 100 µM
- Activity [26]: 19.4%
- GI50 [27]: 64.6 µM
- CC50 [27, 30]: > 100 µM
- TGI ([27]; read-out: pTGI): > 100 µM
- GI50 [28]: 3.24 µM
- CC50 [28, 30]: > 100 µM
- TGI ([28]; read-out: pTGI): > 100 µM
- Activity [29]: 3.16%
